pIC50: −log10 of the molar value.
What was measured:
[1] = system: HL-60; test: Cytotoxicity against human HL60 cells assessed as reduction in cell viability after 72 hrs by MTT assay; assay type: functional, cell-based; settings: HL-60, 72 h
Outline: (§1)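 MTT viability assay. Cancer lines grown in RPMI 1640 and L929 fibroblasts in DMEM, each with 10% FBS, 2 mM glutamine, penicillin/streptomycin, 37 °C, 5% CO2. PBMC were taken from healthy donors by density-gradient centrifugation, kept in RPMI with 20% FBS and stimulated with 2% phytohemagglutinin. Cells were exposed 72 h (0.01–27.32 µM). MTT 0.5 mg/mL for 3 h, absorbance read at 550 nm. IC50 with 95% CI from nonlinear regression; triplicate, ≥3 independent experiments.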

[2] = system: PC-3; test: Cytotoxicity against human PC3 cells assessed as reduction in cell viability after 72 hrs by MTT assay; assay type: functional, cell-based; settings: PC-3, 72 h; outline: as §1
[3] = system: OVCAR-8; test: Cytotoxicity against human OVCAR8 cells assessed as reduction in cell viability after 72 hrs by MTT assay; settings: OVCAR-8, 72 h
[4] = system: Jurkat; test: Cytotoxicity against human Jurkat cell viability after 72 hrs by MTT assay
[5] = system: NCI-H460; test: Cytotoxicity against human NCI-H460 cells assessed as reduction in cell viability after 72 hrs by MTT assay; settings: NCI-H460, 72 h
[6] = system: MX1; test: Cytotoxicity against human MX1 cells assessed as reduction in cell viability after 72 hrs by MTT assay; settings: MX1, 72 h
[7] = system: HCT-116; test: Cytotoxicity against human HCT116 cells assessed as reduction in cell viability after 72 hrs by MTT assay; assay type: functional, cell-based; settings: HCT-116, 72 h; outline: as §1
[8] = system: L929; test: Cytotoxicity against mouse L929 cells assessed as reduction in cell viability after 72 hrs by MTT assay; assay type: cell-based; settings: L929, 72 h; outline: as §1
[9] = system: SF-295; test: Cytotoxicity against human SF295 cells assessed as reduction in cell viability after 72 hrs by MTT assay; settings: SF-295, 72 h
[10] = system: PBMC; test: Cytotoxicity against human PBMC cells assessed as reduction in cell viability after 72 hrs by MTT assay

SMILES | pIC50 [1] | pIC50 [2] | pIC50 [3] | pIC50 [4] | pIC50 [5] | pIC50 [6] | pIC50 [7] | pIC50 [8] | pIC50 [9] | pIC50 [10]
O=C1c2ccccc2C(=O)c2c(-c3ccc(F)cc3)coc21 | 5.48 | 5.40 | 5.27 | 5.46 | 5.36 | 5.28 | 5.22 | 4.87 | 5.20 | < 4.77
COc1ccc(-n2cc(-c3ccccc3)c3c2C(=O)c2ccccc2C3=O)cc1 | < 4.88 | < 4.88 |  |  | < 4.88 |  | < 4.88 | < 4.88 | < 4.88 | < 4.88
CCOC(=O)Cc1c(-c2cccs2)c2c(n1-c1ccccc1)C(=O)c1ccccc1C2=O | 5.58 | < 4.95 |  |  | < 4.95 |  | < 4.95 | < 4.95 | < 4.95 | < 4.95
CCOC(=O)Cc1c(-c2ccc(OC)c(OC)c2)c2c(n1-c1cccc(Br)c1)C(=O)c1ccccc1C2=O | < 5.06 | < 5.06 |  |  | < 5.06 |  | < 5.06 | < 5.06 | < 5.06 | < 5.06
CCOC(=O)Cc1c(-c2ccc(C)cc2)c2c(n1-c1ccc(OC)cc1)C(=O)c1ccccc1C2=O | 5.47 | < 4.98 |  |  | < 4.98 |  | < 4.98 | < 4.98 | < 4.98 | < 4.98
COc1ccc(-c2cn(-c3ccc(Cl)cc3)c3c2C(=O)c2ccccc2C3=O)cc1 | < 4.90 | < 4.90 |  |  | < 4.90 |  | < 4.90 | < 4.90 | < 4.90 | < 4.90
Cc1ccc(-c2cn(-c3cccc(Br)c3)c3c2C(=O)c2ccccc2C3=O)cc1 | < 4.88 | < 4.88 |  |  | < 4.88 |  | < 4.88 | < 4.88 | < 4.88 | < 4.88
O=C1c2ccccc2C(=O)c2c(-c3ccc(Br)cc3)coc21 | 5.58 | 5.58 | 5.53 | 5.56 | 5.31 | 5.49 | 5.27 | < 4.85 | 5.46 | < 4.85
CCOC(=O)Cc1oc2c(c1-c1ccc(Cl)cc1)C(=O)c1ccccc1C2=O | 4.99 | < 4.90 |  |  | < 4.90 |  | < 4.90 | < 4.90 | < 4.90 | < 4.90
CCOC(=O)Cc1oc2c(c1-c1ccco1)C(=O)c1ccccc1C2=O | < 4.85 | < 4.85 |  |  | < 4.85 |  | < 4.85 | < 4.85 | < 4.85 | < 4.85
CCOC(=O)Cc1oc2c(c1-c1cccc3ccccc13)C(=O)c1ccccc1C2=O | 5.17 | < 4.91 |  |  | < 4.91 |  | < 4.91 | < 4.91 | < 4.91 | < 4.91
COc1ccc(-n2cc(-c3ccc(F)cc3)c3c2C(=O)c2ccccc2C3=O)cc1 | < 4.90 | < 4.90 |  |  | < 4.90 |  | < 4.90 | < 4.90 | < 4.90 | < 4.90
CCOC(=O)Cc1oc2c(c1-c1ccc(C)cc1)C(=O)c1ccccc1C2=O | < 4.87 | < 4.87 |  |  | < 4.87 |  | < 4.87 | < 4.87 | < 4.87 | < 4.87
COc1ccc(-c2cn(-c3ccccc3)c3c2C(=O)c2ccccc2C3=O)cc1 | < 4.89 | < 4.89 |  |  | < 4.89 |  | < 4.89 | < 4.89 | < 4.89 | < 4.89
CCOC(=O)Cc1oc2c(c1-c1cc(OC)c(OC)c(OC)c1)C(=O)c1ccccc1C2=O | 5.40 | 5.06 |  |  | < 4.95 |  | < 4.95 | < 4.95 | 4.99 | < 4.95
COc1ccc(-c2cn(-c3ccc(F)cc3)c3c2C(=O)c2ccccc2C3=O)cc1 | < 4.88 | < 4.88 |  |  | < 4.88 |  | < 4.88 | < 4.88 | < 4.88 | < 4.88
CCOC(=O)Cc1c(-c2ccc(Cl)cc2)c2c(n1-c1ccc(OC)cc1)C(=O)c1ccccc1C2=O | < 5.00 | < 5.00 |  |  | < 5.00 |  | < 5.00 | < 5.00 | < 5.00 | < 5.00

Source: ChEMBL document CHEMBL4152217, “Quinonoid compounds via reactions of lawsone and 2-aminonaphthoquinone with α-bromonitroalkenes and nitroallylic acetates: Structural diversity by C-ring modification and cytotoxic evaluation against cancer cells” (Eur J Med Chem, 2018)
